Measurements: ChEMBL document CHEMBL1128741, “Synthesis and biological evaluation of 5-fluoro-2'-deoxyuridine phosphoramidate analogs” (J Med Chem, 1995)
pIC50: −log10 of the molar value.

Columns and labels:
B16 = assay: In vitro cytotoxicity (LC99) was measured against B16 Melanoma cells; assay type: cell-based; conditions: mouse
Method in brief: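 B16 melanoma cells in exponential growth, (2–3) × 10⁶ in 10 mL serum-free MEM, exposed to drug for 2 h, then washed and resuspended in MEM + 10% FBS. Plated at 50–50 000 cells/plate, grown 8 d at 37 °C. Colonies stained with crystal violet and counted. LC99 (2-log drop in colony formation) taken from log-linear part of log surviving fraction vs concentration.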

L1210 [1] = assay: In vitro growth inhibition of L1210 cells 2 hours after administration of compound; assay type: functional, cell-based; conditions: Mus musculus, L1210, 2 h
Method in brief: (§1)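 Exponentially growing L1210 cells at (3–6) × 10⁴/mL in Fischer's medium with 10% horse serum, glutamine and antibiotic-antimycotic. Drug exposure lasted the stated time (2, 8, 24 or 48 h). Cells were then spun down and resuspended in drug-free medium. Coulter counts were taken 48 h after the start of treatment and expressed as percent of control. IC50 is given in μM.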

L1210 [2] = assay: In vitro growth inhibition of L1210 cells 24 hours after administration of compound; assay type: functional, cell-based; conditions: Mus musculus, L1210, 24 h; method in brief: as §1
L1210 [3] = assay: In vitro growth inhibition of L1210 cells 48 hours after administration of compound; assay type: functional, cell-based; conditions: Mus musculus, L1210, 48 h; method in brief: as §1
L1210 [4] = assay: In vitro growth inhibition of L1210 cells 8 hours after administration of compound; assay type: functional, cell-based; conditions: Mus musculus, L1210, 8 h; method in brief: as §1

Work on `O=c1[nH]cc(F)c(=O)[nH]1` [FLUOROURACIL] yielded an LC99 (B16) greater than 2000 µM, a pIC50 (L1210 [1]) of 5.66 and a pIC50 (L1210 [2]) of 6.66. The pIC50 (L1210 [3]) was 6.92 and the pIC50 (L1210 [4]) was 6.20.

`Cc1ccc(S(=O)(=O)OCCN(C)P(=O)(OCCC2NC(C)(C)CC(C)O2)OC[C@H]2O[C@@H](n3cc(F)c(=O)[nH]c3=O)C[C@@H]2O)cc1` (stereo partly specified) showed an LC99 (B16) of 141 µM, a pIC50 (L1210 [1]) of 6.80 and a pIC50 (L1210 [2]) of 7.72. The pIC50 (L1210 [3]) was 8.60 and the pIC50 (L1210 [4]) was 7.22.

For `CC1CC(C)(C)NC(CCOP(=O)(OC[C@H]2O[C@@H](n3ccc(=O)[nH]c3=O)C[C@@H]2O)N(CCBr)CCBr)O1` (stereo partly specified), the LC99 (B16) was 155 µM.

`CC1CC(C)(C)NC(CCOP(=O)(OC[C@H]2O[C@@H](n3cc(F)c(=O)[nH]c3=O)C[C@@H]2O)N2CCCCC2)O1` (stereo partly specified) was tested, and the LC99 (B16) was 650 µM, the pIC50 (L1210 [1]) was 6.12 and the pIC50 (L1210 [2]) was 7.62. It also gave a pIC50 (L1210 [3]) of 8.10 and a pIC50 (L1210 [4]) of 6.59.

`CC1CC(C)(C)NC(CCOP(=O)(OC[C@H]2O[C@@H](n3cc(F)c(=O)[nH]c3=O)C[C@@H]2O)N(C)CCCl)O1` (stereo partly specified) was tested, and the LC99 (B16) was 375 µM, the pIC50 (L1210 [1]) was 6.52 and the pIC50 (L1210 [2]) was 7.60. The pIC50 (L1210 [3]) was 8.46 and the pIC50 (L1210 [4]) was 6.80.

For `Cc1cn([C@H]2C[C@H](O)[C@@H](COP(=O)(OCCC3NC(C)(C)CC(C)O3)N(C)CCBr)O2)c(=O)[nH]c1=O` (stereo partly specified), the LC99 (B16) was 165 µM, the pIC50 (L1210 [1]) was 4.89 and the pIC50 (L1210 [2]) was 5.15. It also gave a pIC50 (L1210 [3]) of 6.23 and a pIC50 (L1210 [4]) of 4.98.

`Cc1cn([C@H]2C[C@H](O)[C@@H](COP(=O)(OCCC3NC(C)(C)CC(C)O3)N(CCBr)CCBr)O2)c(=O)[nH]c1=O` (stereo partly specified) was tested, and the LC99 (B16) was 120 µM.

`CC1CC(C)(C)NC(CCOP(=O)(OC[C@H]2O[C@@H](n3cc(F)c(=O)[nH]c3=O)C[C@@H]2O)N2CCOCC2)O1` (stereo partly specified) was tested, and the pIC50 (L1210 [1]) was 4.82, the pIC50 (L1210 [2]) was 6.05 and the pIC50 (L1210 [3]) was 6.82. For the same compound, the pIC50 (L1210 [4]) was 5.30.

Compound `CC1CC(C)(C)NC(CCOP(=O)(OC[C@H]2O[C@@H](n3cc(F)c(=O)[nH]c3=O)C[C@@H]2O)N(CCBr)CCBr)O1` (stereo partly specified) has an LC99 (B16) of 100 µM.

Compound `CC1CC(C)(C)NC(CCOP(=O)(OC[C@H]2O[C@@H](n3ccc(=O)[nH]c3=O)C[C@@H]2O)N(C)CCCl)O1` (stereo partly specified) has a pIC50 (L1210 [1]) of 4.40, a pIC50 (L1210 [2]) of 5.22 and a pIC50 (L1210 [3]) of 6.26. The pIC50 (L1210 [4]) was 4.78.

In the case of `CC1CC(C)(C)NC(CCOP(=O)(OC[C@H]2O[C@@H](n3cc(F)c(=O)[nH]c3=O)C[C@@H]2O)N(C)CCBr)O1` (stereo partly specified), the LC99 (B16) was 101 µM, the pIC50 (L1210 [1]) was 6.92 and the pIC50 (L1210 [2]) was 7.74. For the same compound, the pIC50 (L1210 [3]) was 8.60 and the pIC50 (L1210 [4]) was 7.30.

In the case of `CC1CC(C)(C)NC(CCOP(=O)(OC[C@H]2O[C@@H](n3cc(F)c(=O)[nH]c3=O)C[C@@H]2O)N(C)CCI)O1` (stereo partly specified), the LC99 (B16) was 95 µM, the pIC50 (L1210 [1]) was 6.72 and the pIC50 (L1210 [2]) was 8.22. The pIC50 (L1210 [3]) was 8.70 and the pIC50 (L1210 [4]) was 7.12.

`CC1CC(C)(C)NC(CCOP(=O)(OC[C@H]2O[C@@H](n3ccc(=O)[nH]c3=O)C[C@@H]2O)N(C)CCBr)O1` (stereo partly specified) gave an LC99 (B16) of 319 µM, a pIC50 (L1210 [1]) of 4.70 and a pIC50 (L1210 [2]) of 5.89. It also gave a pIC50 (L1210 [3]) of 6.37 and a pIC50 (L1210 [4]) of 5.09.
